# Compound activity: PubChem BioAssay, Sanford-Burnham Center for Chemical Genomics
# Only some compounds are listed: those with a hit (about 2.3% of all), similar ones and a draw of the others.
# Scp-1 inhibitor = Scp-1 (human) phosphatase inhibition; AID 493091; inhibition, % at 20 µM; 0.88% of 340,000 active; Recombinant Scp1, phosphopeptide, malachite green phosphate absorbance;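 active = inhibition above about 50% at 20 µM, limit read from the data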;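 also: plate controls were DMSO wells with enzyme for no effect and wells lacking enzyme for full effect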
# Target sequence (Q9GZU7 76-261 limits assumed): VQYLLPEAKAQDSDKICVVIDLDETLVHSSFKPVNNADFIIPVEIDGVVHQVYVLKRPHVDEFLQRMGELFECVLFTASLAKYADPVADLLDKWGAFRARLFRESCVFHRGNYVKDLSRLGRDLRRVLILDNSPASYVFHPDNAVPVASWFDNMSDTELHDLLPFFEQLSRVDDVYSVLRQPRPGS
#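 Test system: SCP-1 phosphatase catalytic domain, residues 76-261; measured by: colorimetric phosphate reagent with accelerator and stabiliser, absorbance at 630 nm; timing: enzyme reaction 45 min at room temperature, colour 5 min, stabilisation 30 min; also added: Phosphorylated 17-residue peptide substrate; compound dosing: one concentration, 20 µM, with 1.0% DMSO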
# LMPTP block = blocks human LMPTP phosphatase. inhibition, % at 20 µM. recombinant LMPTP-A, OMFP fluorogenic substrate, fluorescence intensity. 0.22% of 360,000 active;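 active = compounds that cut the enzyme signal by at least half of the control window in the single-dose screen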;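 also: plate controls were DMSO wells with enzyme plus substrate for no effect and substrate without enzyme for full effect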
# Target sequence (P24666 whole entry, looked up): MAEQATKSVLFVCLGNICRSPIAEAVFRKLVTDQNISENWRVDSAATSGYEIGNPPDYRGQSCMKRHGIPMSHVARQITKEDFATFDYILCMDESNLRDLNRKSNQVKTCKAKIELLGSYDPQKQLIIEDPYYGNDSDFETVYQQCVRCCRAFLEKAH
#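 test system = LMPTP-A | amount = 0.625 nM LMPTP-A final | reagent = fluorogenic phosphatase substrate OMFP at 400 µM final | incubation = 50 min at room temperature | benchmarks = no-enzyme low control, uninhibited high control | medium = Bis-Tris pH 6.0, DTT, detergent | signal = fluorescence intensity of OMFP turnover product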
# STEP inh = STEP (human) phosphatase inhibition | recombinant STEP, OMFP fluorogenic substrate, fluorescence | inhibition, % at 20 µM | 0.25% of 360,000 active;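 active = inhibition at 20 µM, scaled per plate between control wells, above about 37%, limit read from the data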;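 also: 0% = DMSO with enzyme and substrate and 100% = substrate only without enzyme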
#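 Material: STEP (striatal-enriched tyrosine phosphatase) enzyme, cell-free | Medium: 50 mM Bis-Tris pH 6.0 with 2.5 mM DTT and 0.005% Tween 20 | Read-out: Percent inhibition scaled to no-enzyme and uninhibited-enzyme controls, plate-pattern corrected | Signal: Fluorescence read at 480 nm ex / 540 nm em | Times: 20 min reaction, room temperature, in the dark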
# DNMT1 block = DNMT1 (human) enzyme inhibition. DNMT1 molecular beacon, Hinp1I cleavage, fluorescence. inhibition (reported as % activation of signal), % at 10 µM. 0.83% of 360,000 active. AID 588458; in the data active = inhibition above about 50%
# Rpn11 inh = Rpn11 (human) deubiquitinase inhibition; O00487; human 26S proteasome, Ub4-pepOG fluorescence polarization; 20S core pre-blocked with epoxomicin; inhibition, % at 20 µM; 0.59% of 360,000 active; AID 588493;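 active = inhibition at 20 µM, scaled to each plate's controls, above about 33%, limit read from the data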
# Target sequence (O00487 whole entry, looked up): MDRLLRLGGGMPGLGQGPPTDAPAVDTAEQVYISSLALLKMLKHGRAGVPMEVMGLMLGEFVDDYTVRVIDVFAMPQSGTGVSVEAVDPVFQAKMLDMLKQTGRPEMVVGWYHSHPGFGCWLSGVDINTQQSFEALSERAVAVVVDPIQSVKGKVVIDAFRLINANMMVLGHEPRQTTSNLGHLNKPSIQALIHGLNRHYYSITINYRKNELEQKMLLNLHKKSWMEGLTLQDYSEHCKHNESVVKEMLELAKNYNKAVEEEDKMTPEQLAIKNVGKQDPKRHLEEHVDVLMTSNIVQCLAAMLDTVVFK
# SUMO1 PPI mod = SUMO1-SIM interaction modulation | P63165 | SUMO1 binding to a labelled peptide, TR-FRET, 1 h | inhibition, % at 20 µM | 0.33% of 360,000 active | AID 602429; in the data active = inhibition above about 37%
# Rpn11 confirm = confirmation of human proteasome Rpn11 inhibitors; shares compounds with Rpn11 inh; purified human 26S proteasome, Ub4-pepOG fluorescence polarization; proteasome pretreated with epoxomicin; inhibition, % at 20 µM; 29% of 1,900 active; AID 602318
# MMP-2 inh = blocks human MMP-2, flagging nonselective RPN11 hits. shares compounds with Rpn11 inh. recombinant MMP-2, FRET peptide cleavage fluorescence. inhibition, % at 20 µM. 4% of 1,900 active. AID 602330;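 also: human MMP-2 activated beforehand with APMA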
# Thrombin FP = counter-screen for RPN11 inhibitors: inhibition of bovine thrombin | shares compounds with Rpn11 inh | bovine thrombin cleavage of Ub4-pepOG, fluorescence polarization | inhibition, % at 20 µM | 13% of 1,900 active | AID 602333;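 active = mean inhibition at least 40% at 20 µM, or signal 3 deviations below plate average, so some actives read negative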;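 also: plate controls were thrombin with DMSO for no effect and buffer wells lacking thrombin for full effect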
# Starred values were filed as active, the others as inactive; nt = no result shown; + = active, no number. Rule as the data show it, unless noted: active = inhibition above about 40%; inactive = the rest.
SMILES,Scp-1 inhibitor,LMPTP block,STEP inh,DNMT1 block,Rpn11 inh,SUMO1 PPI mod,Rpn11 confirm,MMP-2 inh,Thrombin FP
N=c1c(C(=O)NC2CCCCC2)cc2c(=O)n3ccccc3nc2n1Cc1ccc(F)cc1,14,4,2,-5,51*,-33,18,-28,-91
Cc1ccc(CCNC(=O)c2coc3nc4ccccc4nc23)cc1,-2,-1,7,-1,41*,-4,30,-30,-33
O=C(Nc1cccc2nsnc12)c1ccc(-c2cccc(Cl)c2)o1,-3,2,4,-11,72*,20,21,6,10
CN(CC(=O)Nc1ccc(Cl)cc1)C(=O)CCc1nc2sc3c(c2c(=O)[nH]1)CCCC3,36,6,1,42,52*,-11,72*,-31,26
CCOC(=O)C1=C(COC(=O)C(C)(C)Oc2ccc(Cl)cc2)NC(=O)NC1C (stereo unspecified),-6,0,-3,3,3,4,nt,nt,nt
CC(=O)c1cccc(NC(=O)C2Cc3c(-c4ccc5c(c4)OCO5)ccnc3O2)c1 (stereo unspecified),nt,0,4,-3,-10,11,nt,nt,nt
CCc1cccc(C)c1NC(=O)CN1CCN(S(=O)(=O)c2ccc(C(C)(C)C)cc2)CC1,4,2,1,-3,5,1,nt,nt,nt
COc1ccc(NC(=O)CN(C)Cc2cccs2)cc1Cl,4,0,-2,-4,0,-1,nt,nt,nt
O=C(CCN1C(=O)/C(=C/c2ccccc2)SC1=S)NNC(=O)c1cccnc1,1,-1,4,1,-6,-16,nt,nt,nt
CC(C)NC(=S)N/N=C/c1sc(N2CCCCC2)nc1-c1cccs1,0,3,1,-17,53*,-11,46*,34,8
COc1ccc(CCNC(=O)CS(=O)Cc2nc(-c3cccs3)oc2C)cc1OC (stereo unspecified),-2,-1,0,-8,120*,2,12,-6,13
CC(/C=C1\SC(=S)N(NC(=O)c2ccc(C)cc2)C1=O)=C\c1ccccc1,0,2,2,4,3,7,nt,nt,nt
O=C(CCOc1ccccc1)Nc1ccccc1[N+](=O)[O-],-1,0,-3,-3,34*,-11,-14,14,-13
Cc1ccc(/C=C2\SC(=S)N(CCC(=O)NNC(=O)c3ccc(O)cc3)C2=O)cc1,-3,-3,3,2,18,-10,nt,nt,nt
COc1cc2ccc(C(C)=NNC(N)=S)cc2cc1OC,nt,1,-1,-2,83*,0,-10,3,-13
CN(CC(=O)NCc1cccs1)CC(=O)Nc1ccccc1Cl,nt,-1,1,1,-4,5,nt,nt,nt
c1ccc(-c2csc3ncnc(NCCCN4CCOCC4)c23)cc1,0,0,-1,-3,7,3,nt,nt,nt
CCOc1ccc(CCNC(=O)Cn2c(=O)c3cccn3c3cccnc32)cc1,-3,0,3,-1,42*,4,2,-11,-5
COc1cccc2c1C(=O)c1c(O)c3c(c(O)c1C2=O)C[C@@](O)(C(C)=O)C[C@@H]3O[C@H]1C[C@H](N)[C@H](O)[C@H](C)O1,-11,11,-46,-164,-71,-72,nt,nt,nt
COc1ccc(CCNC(=O)c2cc3c(=O)n4ccccc4nc3n(Cc3ccco3)c2=N)cc1OC,7,23,1,8,0,10,nt,nt,nt
Cc1cc(C)n(CCNC(=O)C2CCC(=O)N(Cc3ccc(Cl)cc3)C2)n1 (stereo unspecified),-3,0,-5,1,-1,2,nt,nt,nt
COC(=O)c1ccc(C23CC4(C2)[C@H](CN(Cc2cccnc2)[C@@H]4c2ccccc2)C3c2ccccc2)cc1 (stereo partly specified),3,7,6,12,44*,8,24,2,20
Cn1c(-c2c(N)n(CCc3ccccc3)c3nc4ccccc4nc23)nc2ccccc21,-2,2,-1,-5,46*,15,38,-2,29
O=C(c1ccc(N2C(=O)C3C4c5ccccc5C(c5ccccc54)C3C2=O)cc1)N1CCOCC1 (stereo unspecified),-8,-1,-1,4,2,-1,nt,nt,nt
COc1ccc2nc(SCCC(=O)O)cc(C)c2c1,-4,-1,-3,1,-8,0,nt,nt,nt
SMILES,Scp-1 inhibitor,LMPTP block,STEP inh,DNMT1 block,Rpn11 inh,SUMO1 PPI mod,Rpn11 confirm,MMP-2 inh,Thrombin FP
O=c1[nH]cnc2c1ncn2[C@@H]1O[C@H](COS(=O)(=O)O)[C@@H](O)[C@H]1O,0,1,0,0,6,-10,nt,nt,nt
CC(=O)N1CCc2cc(N=NC3=C(O)CCCC3=O)ccc21,-1,8,5,-7,56*,-49,51*,-7,22
NS(=O)(=O)c1ccc(CNC(=O)c2cc(S(=O)(=O)N3CCOCC3)c(Cl)cc2Cl)cc1,3,-1,0,-2,0,-4,nt,nt,nt
COCCN(CC(=O)Nc1cccc(C)c1C)C(=O)c1cc(-c2ccncc2)nc2ccccc12,-5,1,-2,-11,11,-3,nt,nt,nt
CCc1ccccc1Oc1nc(NCCOC)nc2cc(-c3ccccc3)sc12,nt,2,0,-21,-1,-2,nt,nt,nt
O=C(c1ccc(Cl)cc1)c1cn[nH]c1-c1ccccc1O,-9,0,0,-2,+,-1,-3,0,5
COc1ccccc1C1=NNC(=Nc2cccc(S(=O)(=O)N(C)C)c2)SC1,-3,0,2,-19,6,0,nt,nt,nt
C/C(=N\NC(=O)c1cccc(F)c1)c1ccc(NC(=O)Cc2ccccc2)cc1,-5,-6,-1,2,0,4,nt,nt,nt
Cn1c(-c2c(N)n(CCCc3ccccc3)c3nc4ccccc4nc23)nc2ccccc21,7,4,-1,-11,44*,0,35,-7,23
COc1ccc(N2CCN(Cc3nc(-c4ccccc4)no3)CC2)cc1,-9,-1,-3,-5,1,-2,nt,nt,nt
COc1cc(-c2cc(-c3ccc(F)cc3)nc(N)c2C#N)ccc1O,-6,0,-1,-5,97*,3,0,-12,-7
Cc1nc2ccc(NC(=O)c3ccc(Cl)c(S(=O)(=O)N(C)c4ccccc4)c3)cc2s1,3,5,1,-15,81*,-21,61*,-15,52*
